Experimental findings from ChEMBL document CHEMBL3877250, “Design, synthesis, and biological evaluation of (2E)-(2-oxo-1, 2-dihydro-3H-indol-3-ylidene)acetate derivatives as anti-proliferative agents through ROS-induced cell apoptosis” (Eur J Med Chem, 2016) are described below.

Broadly, the IC50 is the concentration needed to halve the response being measured. High values mean weaker potency, low ones greater potency.

One data set is described as follows: Cytotoxicity against human HCT116 cells assessed as growth inhibition at 20 uM after 72 hrs by CCK-8 assay. In kind it is functional. The conditions noted are these: HCT-116, 72 h, read-out: GI. The gist of the method: (§1)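 Cells kept in RPMI 1640 with 10% heat-inactivated fetal calf serum and 1% streptomycin/penicillin at 37 °C, 5% CO2. After compound exposure, CCK-8 was added and cells were incubated 4 h at 37 °C, then absorbance was read at 450 nm. Viability is relative to untreated cells (100%). IC50 comes from nonlinear regression, mean of three separate determinations. Single-concentration screen at 20 µM.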
In general terms: Tetrazolium assays rely on reduction of a dye to a coloured formazan, in cell work by metabolically active cells.
`CC(C)(C)OC(=O)/C=C1/C(=O)Nc2ccc(Cl)cc21`: the inhibition of growth at 20 µM was 89.7%.
The same measure, in the same setting: in the case of `COc1ccc2c(c1)NC(=O)/C2=C/C(=O)OC(C)(C)C` it was 89.5%.
On the same count and under the same terms, in the case of `O=C(O)/C=C1/C(=O)Nc2ccccc21` it was -0.7%.
Still for that read-out and setting: in the case of `COc1ccc2c(c1)/C(=C\C(=O)OC(C)(C)C)C(=O)N2` it was 89.6%.

A further data set can be described thus: Cytotoxicity against human Saos2 cells after 72 hrs by CCK-8 assay. Format: functional, cell-based. The conditions noted are these: SAOS-2, 72 h. A digest of the protocol:
as §1
On to `CC(C)(C)OC(=O)/C=C1/C(=O)Nc2ccc(Cl)cc21`, for which the IC50 was 6.51 µM. In other words, the single-digit micromolar range.

The nature of the next data set: Cytotoxicity against human OVCAR3 cells after 72 hrs by CCK-8 assay. In kind it is functional, cell-based. The conditions noted are these: OVCAR-3, 72 h. The gist of the method: as §1
On to `CC(C)(C)OC(=O)/C=C1/C(=O)Nc2ccc(Cl)cc21`, for which inhibition was half-maximal at 19 µM (IC50).

Another data set can be described thus: Cytotoxicity against human SW480 cells assessed as growth inhibition at 20 uM after 72 hrs by CCK-8 assay. Format: functional. The note with it: SW480, 72 h, read-out: GI. A digest of the protocol:
as §1
As to `CC(C)(C)OC(=O)/C=C1/C(=O)Nc2ccc(Cl)cc21`, the inhibition of growth at 20 µM is 78.5%.
As for `COc1ccc2c(c1)NC(=O)/C2=C/C(=O)OC(C)(C)C`, the inhibition of growth at 20 µM was 78.8%.
Still for that read-out and setting: in the case of `O=C(O)/C=C1/C(=O)Nc2ccccc21` it was 6.4%; in that of `COc1ccc2c(c1)/C(=C\C(=O)OC(C)(C)C)C(=O)N2`, 78.7%.

The nature of a further data set: Cytotoxicity against human MDA-MB-231 cells after 72 hrs by CCK-8 assay. The note with it: MDA-MB-231, 72 h. In kind it is functional, cell-based. The gist of the method: as §1
For the molecule `CC(C)(C)OC(=O)/C=C1/C(=O)Nc2ccc(Cl)cc21`, the IC50 came to 3.11 µM. This lies in the single-digit micromolar range.

A further data set can be described thus: Cytotoxicity against human HepG2 cells after 72 hrs by CCK-8 assay. Format: functional, cell-based. The note with it: HepG2, 72 h. The gist of the method: as §1
As for `CC(C)(C)OC(=O)/C=C1/C(=O)Nc2ccc(Cl)cc21`, the half-maximal inhibitory concentration (IC50) came to 8.99 µM.

The nature of the next data set: Cytotoxicity against human SK-BR-3 cells assessed as growth inhibition at 20 uM after 72 hrs by CCK-8 assay. The note with it: SK-BR-3, 72 h, read-out: GI. Format: functional. The gist of the method: as §1
With `CC(C)(C)OC(=O)/C=C1/C(=O)Nc2ccc(Cl)cc21`, the inhibition of growth at 20 µM amounted to 87.6%.
Consider `COc1ccc2c(c1)NC(=O)/C2=C/C(=O)OC(C)(C)C`, for which the inhibition of growth at 20 µM came out at 87%.
On the same count and under the same terms, then `O=C(O)/C=C1/C(=O)Nc2ccccc21`, with 17.9%; and `COc1ccc2c(c1)/C(=C\C(=O)OC(C)(C)C)C(=O)N2`, with 87.7%.

Another data set in a line: Cytotoxicity against human L02 cells assessed as growth inhibition at 20 uM after 72 hrs by CCK-8 assay. In kind it is toxicity, cell-based. The note with it: read-out: GI. The gist of the method: as §1
As to `CC(C)(C)OC(=O)/C=C1/C(=O)Nc2ccc(Cl)cc21`, the inhibition at 72 h, 20 µM was determined as 63.3%.
As for `COc1ccc2c(c1)NC(=O)/C2=C/C(=O)OC(C)(C)C`, the inhibition at 72 h, 20 µM was 63.6%.
The same measure, in the same setting: in the case of `O=C(O)/C=C1/C(=O)Nc2ccccc21` it was 3.3%; in that of `COc1ccc2c(c1)/C(=C\C(=O)OC(C)(C)C)C(=O)N2`, 63.7%.

Another data set in a line: Cytotoxicity against human HL60 cells after 72 hrs by CCK-8 assay. Format: functional, cell-based. The note with it: HL-60, 72 h. A digest of the protocol:
as §1
`CC(C)(C)OC(=O)/C=C1/C(=O)Nc2ccc(Cl)cc21` returned an IC50 of 3.16 µM.
The same measure, in the same setting: then `COc1ccc2c(c1)NC(=O)/C2=C/C(=O)OC(C)(C)C`, with 9.15 µM; and `O=C(O)/C=C1/C(=O)Nc2ccccc21`, with over 100 µM; and `COc1ccc2c(c1)/C(=C\C(=O)OC(C)(C)C)C(=O)N2`, with 6.19 µM.

The next data set is described as follows: Cytotoxicity against human OVCAR3 cells assessed as growth inhibition at 20 uM after 72 hrs by CCK-8 assay. In kind it is functional. The conditions noted are these: OVCAR-3, 72 h, read-out: GI. A digest of the protocol: as §1
With `CC(C)(C)OC(=O)/C=C1/C(=O)Nc2ccc(Cl)cc21`, the inhibition of growth at 20 µM is 59.4%.
`COc1ccc2c(c1)NC(=O)/C2=C/C(=O)OC(C)(C)C`: the inhibition of growth at 20 µM was found to be 57.9%.
`O=C(O)/C=C1/C(=O)Nc2ccccc21`: the inhibition of growth at 20 µM turned out to be 13.4%.
On the same count and under the same terms, then `COc1ccc2c(c1)/C(=C\C(=O)OC(C)(C)C)C(=O)N2`, with 59%.

Another data set is described as follows: Cytotoxicity against human SW480 cells after 72 hrs by CCK-8 assay. In kind it is functional, cell-based. The conditions noted are these: SW480, 72 h. The gist of the method: as §1
Turning to `CC(C)(C)OC(=O)/C=C1/C(=O)Nc2ccc(Cl)cc21`, the IC50 came out at 5.49 µM.

The next data set in a line: Cytotoxicity against human SK-BR-3 cells after 72 hrs by CCK-8 assay. In kind it is functional, cell-based. The note with it: SK-BR-3, 72 h. A digest of the protocol:
as §1
`CC(C)(C)OC(=O)/C=C1/C(=O)Nc2ccc(Cl)cc21` gave an IC50 of 6.48 µM. In other words, the single-digit micromolar range.

Another data set is described as follows: Cytotoxicity against human MDA-MB-231 cells assessed as growth inhibition at 20 uM after 72 hrs by CCK-8 assay. The conditions noted are these: MDA-MB-231, 72 h, read-out: GI. In kind it is functional. A digest of the protocol:
as §1
Consider `CC(C)(C)OC(=O)/C=C1/C(=O)Nc2ccc(Cl)cc21`, for which the inhibition of growth at 20 µM came to 87.6%.
Same read-out and setting: in the case of `COc1ccc2c(c1)NC(=O)/C2=C/C(=O)OC(C)(C)C` it was 87.1%; in that of `O=C(O)/C=C1/C(=O)Nc2ccccc21`, 1%.
Same read-out and setting: then `COc1ccc2c(c1)/C(=C\C(=O)OC(C)(C)C)C(=O)N2`, with 87.6%.

The next data set can be described thus: Cytotoxicity against human L02 cells after 72 hrs by CCK-8 assay. Format: toxicity, cell-based.
Conditions: not given
A digest of the protocol: as §1
Molecule `CC(C)(C)OC(=O)/C=C1/C(=O)Nc2ccc(Cl)cc21` displayed an IC50 at 72 h of 4.72 µM.
Take `COc1ccc2c(c1)NC(=O)/C2=C/C(=O)OC(C)(C)C`: half-maximal inhibition (IC50 at 72 h) was put at 4.34 µM.
Still for that read-out and setting: then `O=C(O)/C=C1/C(=O)Nc2ccccc21`, with over 100 µM; and `COc1ccc2c(c1)/C(=C\C(=O)OC(C)(C)C)C(=O)N2`, with 3.82 µM.

Another data set can be described thus: Cytotoxicity against human L02 cells. In kind it is toxicity, cell-based.
Conditions: not given
`CC(C)(C)OC(=O)/C=C1/C(=O)Nc2ccc(Cl)cc21` came in with an IC50 of 6.18 µM. That is a single-digit micromolar value.

A short description of the next data set: Cytotoxicity against human HCT116 cells after 72 hrs by CCK-8 assay. Format: functional, cell-based. The note with it: HCT-116, 72 h. A digest of the protocol: as §1
In turn, `CC(C)(C)OC(=O)/C=C1/C(=O)Nc2ccc(Cl)cc21` came in with an IC50 of 5.5 µM. In other words, the single-digit micromolar range.

A short description of the next data set: Cytotoxicity against human Saos2 cells assessed as growth inhibition at 20 uM after 72 hrs by CCK-8 assay. Format: functional. The note with it: SAOS-2, 72 h, read-out: GI. The gist of the method: as §1
Regarding `CC(C)(C)OC(=O)/C=C1/C(=O)Nc2ccc(Cl)cc21`, the inhibition of growth at 20 µM is 82.3%.
The same measure, in the same setting: in the case of `COc1ccc2c(c1)NC(=O)/C2=C/C(=O)OC(C)(C)C` it was 83.2%; in that of `O=C(O)/C=C1/C(=O)Nc2ccccc21`, 8.9%; in that of `COc1ccc2c(c1)/C(=C\C(=O)OC(C)(C)C)C(=O)N2`, 82%.

The next data set is described as follows: Cytotoxicity against human HL60 cells assessed as growth inhibition at 20 uM after 72 hrs by CCK-8 assay. In kind it is functional. The conditions noted are these: HL-60, 72 h, read-out: GI. The gist of the method: as §1
On to `CC(C)(C)OC(=O)/C=C1/C(=O)Nc2ccc(Cl)cc21`, for which the inhibition of growth at 20 µM worked out at 94.9%.
Still for that read-out and setting: in the case of `COc1ccc2c(c1)NC(=O)/C2=C/C(=O)OC(C)(C)C` it was 91.6%; in that of `O=C(O)/C=C1/C(=O)Nc2ccccc21`, 0.9%.
Turning to `COc1ccc2c(c1)/C(=C\C(=O)OC(C)(C)C)C(=O)N2`, the inhibition of growth at 20 µM is 94.2%.

The next data set is described as follows: Antitumor activity against human HepG2 cells assessed as growth inhibition at 20 uM after 72 hrs by CCK-8 assay. In kind it is functional. The note with it: HepG2, 72 h, read-out: GI. A digest of the protocol:
as §1
As to `CC(C)(C)OC(=O)/C=C1/C(=O)Nc2ccc(Cl)cc21`, the inhibition of growth at 20 µM is 87.1%.
Regarding `COc1ccc2c(c1)NC(=O)/C2=C/C(=O)OC(C)(C)C`, the inhibition of growth at 20 µM was found to be 88.3%.
As for `O=C(O)/C=C1/C(=O)Nc2ccccc21`, the inhibition of growth at 20 µM amounted to 3%.
On the same count and under the same terms, then `COc1ccc2c(c1)/C(=C\C(=O)OC(C)(C)C)C(=O)N2`, with 90.1%.
